Assay results: PubChem BioAssay
Calls of active or inactive are those of the source.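 How the source made its calls, unless noted: active means Her2 level under about 52% in both replicate screens, with viability over 70% of control (limit read from the data); inconclusive means Her2 under the limit in one screen only, or viability under 70%; inactive means Her2 level above the set limit.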

Tests used:
[1] = reducers of endogenous Her2 protein level, primary screen, SKBR3 breast tumor cells, AlphaScreen, ATP viability (AID 461); details: 18-24 h, measured here: SKBR3 viability, ATP luminescence, at 10 µM;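 on Her2 level: lower value means less Her2 protein in the cells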;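 on viability: percent of carrier control wells set as 100% viability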
[2] = biological target: Receptor tyrosine-protein kinase erbB-2 (Homo sapiens) (UniProt P04626); assay: as above; details: 18-24 h, at 10 µM, stronger effect = lower value
[3] = SK-BR-3 cell growth inhibitors, pilot screen, 24 h, human (AID 572;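 active means viability at or below 10% of carrier control in both of two separate runs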;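 further: compound exposure lasted between 18 and 24 h rather than exactly 24 h; 100% = carrier-treated control wells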); details: SK-BR-3 viability, CellTiter-Glo luminescence, at 10 µM, stronger effect = lower value
[4] = HUVEC growth inhibition – cell-based, human, primary screen (AID 575;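 active means viability at or below 30% in both replicate assays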;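 further: 100% = median of untreated cell wells with 0.1% DMSO on each plate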); details: HUVEC proliferation, CellTiter-Glo luminescence, 72 h; at 10 µM; stronger effect = lower value
Procedure, shortened: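 system = HUVEC primary cells | amount = 1250 cells/well | buffer or medium = supplemented EBM, 2% fetal bovine serum | dosing = single-point 10 µM, DMSO 0.1% final | times = 72 h compound incubation | detection = CTG luminescence | read-out = % viability relative to median vehicle-well signal on each plate | control set = vehicle and MePR control wells | format = collagen-coated 384-well format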

[5] = growth inhibitors of H69AR lung tumor, primary screen, human, duplicate replicates (AID 580;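 active means viability at or under a set limit in both replicates, limit being median viability minus 3 SD, cut at about 48% in these data, passing the limit was not always enough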;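 further: 100% = mean luminescence of untreated wells and 0% = no signal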); details: H69AR lung tumor cells viability, ATP luminescence, 72 h; at 10 µM; stronger effect = lower value
[6] = reversal of MRP1-mediated doxorubicin resistance, pilot screen, H69AR cells, doxorubicin co-treatment (AID 601;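 active means viability loss from added drug above about 55%, and viability with drug at most 40%, in both replicates, limit read from the data, passing the limit was not always enough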); details: CellTiter-Glo, 72 h, at 10 µM; for differential viability (reversal): stronger effect = higher value
[7] = 384-well plate pilot, post-Golgi transport modulator project, inhibition of yeast transport mutant growth (AID 636; in the data active means inhibition above about 31%); details: absorbance 615 nm, about 18 h, stronger effect = higher value
[8] = growth suppression of yeast trafficking mutant, preliminary HTS, modulators of trafficking downstream of Golgi apparatus project, 1536-format plate, OD 615 nm (AID 637; in the data active means inhibition above about 30%); details: yeast transport mutant growth, absorbance 615 nm, 18 h; stronger effect = higher value
[9] = H69AR cells + 2 uM doxorubicin, measured here: viability with 2 uM doxorubicin, stronger effect = lower value
[10] = H69AR cells, compound alone cytotoxicity

Receptor tyrosine-protein kinase erbB-2 (Homo sapiens), sequence (P04626 whole entry, looked up): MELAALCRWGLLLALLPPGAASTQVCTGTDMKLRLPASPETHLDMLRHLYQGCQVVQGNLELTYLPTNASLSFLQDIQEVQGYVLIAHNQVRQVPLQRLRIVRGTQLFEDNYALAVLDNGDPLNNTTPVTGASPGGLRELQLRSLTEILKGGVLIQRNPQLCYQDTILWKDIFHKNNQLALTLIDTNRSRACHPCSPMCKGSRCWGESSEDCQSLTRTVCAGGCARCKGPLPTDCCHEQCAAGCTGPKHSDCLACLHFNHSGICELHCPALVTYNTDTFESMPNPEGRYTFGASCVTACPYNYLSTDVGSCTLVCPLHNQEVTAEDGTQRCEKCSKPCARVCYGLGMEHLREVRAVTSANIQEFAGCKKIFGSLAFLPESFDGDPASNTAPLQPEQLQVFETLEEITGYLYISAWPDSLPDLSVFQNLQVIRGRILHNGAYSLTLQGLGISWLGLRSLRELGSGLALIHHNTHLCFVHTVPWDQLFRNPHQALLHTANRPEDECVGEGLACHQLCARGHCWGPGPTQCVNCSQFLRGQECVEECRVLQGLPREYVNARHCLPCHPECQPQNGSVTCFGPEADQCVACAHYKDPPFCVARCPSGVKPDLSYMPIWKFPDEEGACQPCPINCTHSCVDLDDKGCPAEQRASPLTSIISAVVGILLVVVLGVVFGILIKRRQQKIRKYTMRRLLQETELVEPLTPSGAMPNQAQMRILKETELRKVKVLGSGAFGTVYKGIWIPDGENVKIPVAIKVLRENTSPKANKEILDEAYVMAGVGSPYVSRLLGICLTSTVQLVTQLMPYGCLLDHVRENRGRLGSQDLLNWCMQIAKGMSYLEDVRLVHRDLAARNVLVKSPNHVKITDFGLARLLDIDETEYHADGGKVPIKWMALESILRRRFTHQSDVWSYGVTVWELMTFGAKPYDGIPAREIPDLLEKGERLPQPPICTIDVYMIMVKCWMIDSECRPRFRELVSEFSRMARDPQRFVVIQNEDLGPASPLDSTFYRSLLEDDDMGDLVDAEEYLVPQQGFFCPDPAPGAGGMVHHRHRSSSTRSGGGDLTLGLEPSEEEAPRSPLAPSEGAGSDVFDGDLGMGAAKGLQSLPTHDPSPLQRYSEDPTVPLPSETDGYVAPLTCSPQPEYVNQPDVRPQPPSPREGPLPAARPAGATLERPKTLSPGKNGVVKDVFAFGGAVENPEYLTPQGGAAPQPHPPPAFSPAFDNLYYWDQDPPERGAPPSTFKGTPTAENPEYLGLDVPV

SMILES	viability [1] [%]	Her2 level [2]	viability [3]	viability [4]	viability [5]	differential viability (reversal) ([6]; H69AR cells + 2 uM doxorubicin)	viability [6, 9] [%]	viability [6, 10] [%]	inhibition [7]	inhibition [8]
CCOc1ccc(C2C=C(c3ccc(F)cc3)Nc3ncnn32)cc1 (stereo not given)	91.5	87% (inactive)	91.5% (inactive)	81.2% (inactive)	82.2% (inactive)	3.07% (inactive)	79.1	82.2	-4.42% (inactive)	9.34% (inactive)
Cc1cc(=O)oc2cc(OCC(=O)OCc3nnc(-c4ccccc4)o3)ccc12	106	92.5% (inactive)	106% (inactive)	84.1% (inactive)	94.9% (inactive)	3.04% (inactive)	91.9	94.9	-6.18% (inactive)	-0.16% (inactive)
COc1cc2c(cc1NC(=O)COC(=O)Cn1cnc3ccccc31)oc1ccccc12	92	89% (inactive)	92% (inactive)	64.4% (inactive)	80.8% (inactive)	-16.1% (inactive)	96.9	80.8	-1.87% (inactive)	-3.23% (inactive)
CCOCCCNC(=O)C1CCC(=O)N1CCc1ccccc1 (stereo not given)	100	95.5% (inactive)	100% (inactive)	84.7% (inactive)	98.3% (inactive)	-12.8% (inactive)	111	98.3	-3.42% (inactive)	-5.32% (inactive)
CCc1ccccc1OCCCCCNCCO	85.5	91% (inactive)	85.5% (inactive)	93.3% (inactive)	81.8% (inactive)	-5.63% (inactive)	87.4	81.8	-2.05% (inactive)	-1.5% (inactive)
CCOC(=O)c1[nH]c(C)c(C(=O)Nc2ccc(C)c(Cl)c2)c1C	94	88% (inactive)	94% (inactive)	61.4% (inactive)	28.6% (active)	-29% (inactive)	57.6	28.6	-5.53% (inactive)	-2.7% (inactive)
CCN(CC)Cc1csc(C(N)=O)c1	108	107% (inactive)	108% (inactive)	104% (inactive)	98.1% (inactive)	5.04% (inactive)	93.1	98.1	-1.22% (inactive)	0.32% (inactive)
COCCN1C(=O)c2oc3c(C)cc(C)cc3c(=O)c2C1c1cccc(O)c1 (stereo not given)	101	89.5% (inactive)	101% (inactive)	102% (inactive)	88.1% (inactive)	-2.81% (inactive)	90.9	88.1	-5.26% (inactive)	-3.23% (inactive)
O=C(C1CCN(c2nnnn2-c2ccccc2)CC1)N1CCN(c2ccccc2)CC1	106	87.5% (inactive)	106% (inactive)	85.6% (inactive)	79% (inactive)	1.51% (inactive)	77.5	79	-5.27% (inactive)	5.08% (inactive)
COc1cccc(OC)c1C(=O)Nc1ccc(CN2CCCCC2)cc1	98.5	84% (inactive)	98.5% (inactive)	102% (inactive)	89.4% (inactive)	8.96% (inactive)	80.4	89.4	-0.66% (inactive)	-2.06% (inactive)
CC(C(=O)OCn1nnc2ccccc2c1=O)N1C(=O)c2ccccc2C1=O (stereo not given)	110	100% (inactive)	110% (inactive)	93.9% (inactive)	86.6% (inactive)	-21% (inactive)	108	86.6	-1.45% (inactive)	30.2% (active)
O=C(Nc1ccccc1)N(O)c1ccc(Cl)cc1	93	79% (inactive)	93% (inactive)	88.5% (inactive)	89.7% (inactive)	11.8% (inactive)	77.9	89.7	-2.11% (inactive)	-4.5% (inactive)
COc1cc(OC)c(C(=O)Nc2ncn[nH]2)cc1OC	102	122% (inactive)	102% (inactive)	95.4% (inactive)	95% (inactive)	-6.38% (inactive)	101	95	1.97% (inactive)	-6.72% (inactive)
